ChEMBL document CHEMBL5058577, “EUbOPEN Chemogenomics Library 2 (Multiplex)” (2022)

Tested on: HEK-293T
Experiment: Multiplex assay against HEK293T
Format: toxicity, cell-based
Settings: human
Procedure, shortened: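 Tubulin, mitochondrial-mass and membrane-permeability phenotypes are per cents of healthy-nucleus cells. Cells were gated by CellPathfinder machine learning into Hoechst high-intensity objects or normal cells, normal cells into healthy, pyknosed or fragmented nuclei, and pyknosed cells into mitotic or apoptotic. Before that, live cells stained at seeding with Hoechst33342, BioTracker Green Microtubule Cytoskeleton Dye, MitoTracker Red and Annexin V Alexa Fluor 680 were imaged on a CQ1 microscope at 37°C and 5% CO2 after compound addition.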

[1] = 12 h, 1 µM, compound concentration 1 uM, replicate 1
[2] = 12 h, 1 µM, compound concentration 1 uM, replicate 2
[3] = 12 h, 10 µM, compound concentration 10 uM, replicate 1
[4] = 12 h, 10 µM, compound concentration 10 uM, replicate 2
[5] = 24 h, 1 µM, compound concentration 1 uM, replicate 1
[6] = 24 h, 1 µM, compound concentration 1 uM, replicate 2
[7] = 24 h, 10 µM, compound concentration 10 uM, replicate 1
[8] = 24 h, 10 µM, compound concentration 10 uM, replicate 2
[9] = 48 h, 1 µM, compound concentration 1 uM, replicate 1
[10] = 48 h, 1 µM, compound concentration 1 uM, replicate 2
[11] = 48 h, 10 µM, compound concentration 10 uM, replicate 1
[12] = 48 h, 10 µM, compound concentration 10 uM, replicate 2

Cn1cc(C(=O)OCC2CCN(CCNS(C)(=O)=O)CC2)c2ccccc21
Population Apoptotic (%) [1]: 39%
Population Fragmented Nuclei (%) [1]: 5%
Population Healthy Nuclei (%) [1]: 83%
Population Hoechst High Intensity Objects (%) [1]: 7%
Population Membrane Permeable-Phenotype (%) [1]: 0%
Population Mitochondria Different-Phenotype (%) [1]: 35%
Population Mitotic Cells (%) [1]: 60%
Population Normal (%) [1]: 92%
Population Pyknosed Nuclei (%) [1]: 10%
Population Tubulin-Different-Phenotype (%) [1]: 22%
Total Cell Count [1]: 466
Population Apoptotic (%) [2]: 56%
Population Fragmented Nuclei (%) [2]: 9%
Population Healthy Nuclei (%) [2]: 76%
Population Hoechst High Intensity Objects (%) [2]: 8%
Population Mitochondria Different-Phenotype (%) [2]: 62%
Population Mitotic Cells (%) [2]: 43%
Population Normal (%) [2]: 91%
Population Pyknosed Nuclei (%) [2]: 14%
Population Tubulin-Different-Phenotype (%) [2]: 28%
Total Cell Count [2]: 248
Population Apoptotic (%) [3]: 47%
Population Fragmented Nuclei (%) [3]: 10%
Population Healthy Nuclei (%) [3]: 73%
Population Hoechst High Intensity Objects (%) [3]: 6%
Population Membrane Permeable-Phenotype (%) [3]: 0%
Population Mitochondria Different-Phenotype (%) [3]: 55%
Population Mitotic Cells (%) [3]: 52%
Population Normal (%) [3]: 93%
Population Pyknosed Nuclei (%) [3]: 15%
Population Tubulin-Different-Phenotype (%) [3]: 53%
Total Cell Count [3]: 479
Population Apoptotic (%) [4]: 43%
Population Healthy Nuclei (%) [4]: 71%
Population Hoechst High Intensity Objects (%) [4]: 10%
Population Mitochondria Different-Phenotype (%) [4]: 73%
Population Mitotic Cells (%) [4]: 56%
Population Normal (%) [4]: 89%
Population Pyknosed Nuclei (%) [4]: 18%
Population Tubulin-Different-Phenotype (%) [4]: 47%
Total Cell Count [4]: 393
Population Apoptotic (%) [5]: 29%
Population Fragmented Nuclei (%) [5]: 6%
Population Healthy Nuclei (%) [5]: 82%
Population Hoechst High Intensity Objects (%) [5]: 4%
Population Membrane Permeable-Phenotype (%) [5]: 1%
Population Mitochondria Different-Phenotype (%) [5]: 21%
Population Mitotic Cells (%) [5]: 70%
Population Normal (%) [5]: 95%
Population Pyknosed Nuclei (%) [5]: 10%
Population Tubulin-Different-Phenotype (%) [5]: 16%
Total Cell Count [5]: 650
Population Apoptotic (%) [6]: 48%
Population Fragmented Nuclei (%) [6]: 12%
Population Healthy Nuclei (%) [6]: 76%
Population Hoechst High Intensity Objects (%) [6]: 5%
Population Membrane Permeable-Phenotype (%) [6]: 0%
Population Mitochondria Different-Phenotype (%) [6]: 42%
Population Mitotic Cells (%) [6]: 51%
Population Normal (%) [6]: 94%
Population Tubulin-Different-Phenotype (%) [6]: 17%
Total Cell Count [6]: 283
Population Apoptotic (%) [7]: 35%
Population Fragmented Nuclei (%) [7]: 11%
Population Healthy Nuclei (%) [7]: 74%
Population Hoechst High Intensity Objects (%) [7]: 5%
Population Membrane Permeable-Phenotype (%) [7]: 1%
Population Mitochondria Different-Phenotype (%) [7]: 43%
Population Mitotic Cells (%) [7]: 64%
Population Normal (%) [7]: 94%
Population Pyknosed Nuclei (%) [7]: 13%
Population Tubulin-Different-Phenotype (%) [7]: 50%
Total Cell Count [7]: 587
Population Apoptotic (%) [8]: 48%
Population Fragmented Nuclei (%) [8]: 10%
Population Healthy Nuclei (%) [8]: 79%
Population Hoechst High Intensity Objects (%) [8]: 6%
Population Membrane Permeable-Phenotype (%) [8]: 0%
Population Mitochondria Different-Phenotype (%) [8]: 56%
Population Mitotic Cells (%) [8]: 51%
Population Normal (%) [8]: 93%
Population Pyknosed Nuclei (%) [8]: 9%
Population Tubulin-Different-Phenotype (%) [8]: 37%
Total Cell Count [8]: 491
Population Apoptotic (%) [9]: 25%
Population Fragmented Nuclei (%) [9]: 12%
Population Healthy Nuclei (%) [9]: 78%
Population Hoechst High Intensity Objects (%) [9]: 3%
Population Membrane Permeable-Phenotype (%) [9]: 1%
Population Mitochondria Different-Phenotype (%) [9]: 12%
Population Mitotic Cells (%) [9]: 74%
Population Normal (%) [9]: 96%
Population Pyknosed Nuclei (%) [9]: 8%
Population Tubulin-Different-Phenotype (%) [9]: 10%
Total Cell Count [9]: 1090
Population Apoptotic (%) [10]: 44%
Population Fragmented Nuclei (%) [10]: 11%
Population Healthy Nuclei (%) [10]: 82%
Population Hoechst High Intensity Objects (%) [10]: 4%
Population Membrane Permeable-Phenotype (%) [10]: 3%
Population Mitochondria Different-Phenotype (%) [10]: 23%
Population Mitotic Cells (%) [10]: 55%
Population Normal (%) [10]: 95%
Population Pyknosed Nuclei (%) [10]: 6%
Population Tubulin-Different-Phenotype (%) [10]: 11%
Total Cell Count [10]: 490
Population Apoptotic (%) [11]: 38%
Population Fragmented Nuclei (%) [11]: 16%
Population Healthy Nuclei (%) [11]: 77%
Population Hoechst High Intensity Objects (%) [11]: 6%
Population Membrane Permeable-Phenotype (%) [11]: 1%
Population Mitochondria Different-Phenotype (%) [11]: 31%
Population Mitotic Cells (%) [11]: 61%
Population Normal (%) [11]: 93%
Population Pyknosed Nuclei (%) [11]: 6%
Population Tubulin-Different-Phenotype (%) [11]: 28%
Total Cell Count [11]: 883
Population Fragmented Nuclei (%) [12]: 13%
Population Healthy Nuclei (%) [12]: 79%
Population Hoechst High Intensity Objects (%) [12]: 4%
Population Membrane Permeable-Phenotype (%) [12]: 0%
Population Mitochondria Different-Phenotype (%) [12]: 37%
Population Normal (%) [12]: 95%
Population Tubulin-Different-Phenotype (%) [12]: 26%
Total Cell Count [12]: 758
